Assay results: article PMC8190911 (ACS Omega, 2021)

Experiments:
[1] = target: urease from Canavalin ensiformis (jack bean) (Canavalia ensiformis, UniProt P07374); assay: Inhibition of urease activity; type: biochemical
[2] = target: T1, horseradish peroxidase (HRP) (Armoracia rusticana, UniProt P00433); assay: Inhibition of HRP activity; type: biochemical
T1 sequence (P00433 31-338 limits assumed): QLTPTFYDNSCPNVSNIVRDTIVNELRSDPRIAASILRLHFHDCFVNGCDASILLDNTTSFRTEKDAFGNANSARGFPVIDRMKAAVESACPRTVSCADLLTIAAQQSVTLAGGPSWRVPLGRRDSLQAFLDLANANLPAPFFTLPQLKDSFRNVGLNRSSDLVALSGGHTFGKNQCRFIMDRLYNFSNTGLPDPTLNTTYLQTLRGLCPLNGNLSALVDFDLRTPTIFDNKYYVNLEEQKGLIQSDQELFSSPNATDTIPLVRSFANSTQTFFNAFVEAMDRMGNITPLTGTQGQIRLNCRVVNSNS
Outline: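 HRP (10 μL) combined with test compound (10 μL, 250–1000 μM) and 100 μL TMB. Reaction started with 0.03% (v/v) H2O2. The blue oxidised TMB product was read at 655 nm and % inhibition calculated against uninhibited activity. Sodium azide at 1000 μM served as reference inhibitor. Performed in triplicate.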

[3] = tested on: rat splenic lymphocytes; assay: Splenic lymphocyte proliferation with Con-A and HU; type: cell-based; settings: HU 50 μM, rutin or gallic acid 10 μM, Con-A 5 μg/mL, 48 h, MTT
Outline: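 Spleens were taken aseptically from control rats into incomplete RPMI and minced through a strainer. Erythrocytes were lysed with 155 mM NH4Cl, 12 mM NaHCO3 and 0.1 mM EDTA, and the cells were washed and resuspended in complete RPMI. Cells were seeded at 2.5 × 10^4 per well, pretreated with test compound plus HU for 1 h at 37 °C, then stimulated with Con-A for 48 h. MTT (2.5 mg/mL, 20 μL) was added for 4 h and absorbance read at 570 nm. Groups were compared by Student's t-test.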

[4] = tested on: OATP1B3; settings: read-out: IC50, inhibition of OATP1B3-mediated transport of CCK-8; ref Li et al.; cited from earlier work
[5] = rat; cited from earlier work
[6] = tested on: red blood cells; assay: Hemolysis assay on rat RBCs; type: cell-based; settings: up to 1 mg/mL, 30 min at 37 °C
Outline: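 Blood from control rats drawn into aqueous EDTA and spun at 8000 rpm for 10 min. RBCs washed three times in PBS (pH 7.4) and diluted 1:10. Diluted cells (100 μL) mixed with 900 μL PBS containing test compound at 0.1 to 1 mg/mL. Blank PBS served as negative control and 1% Triton X-100 as positive control. Incubated 30 min at 37 °C with shaking, spun at 4 °C, supernatant absorbance read at 540 nm. % hemolysis scaled between the PBS and Triton absorbances.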

[7] = tested on: CYP2E1; settings: cited from earlier work
[8] = at the concentration range of 250–1000 μM

Sequence of urease from Canavalin ensiformis (jack bean) (P07374 whole entry, looked up): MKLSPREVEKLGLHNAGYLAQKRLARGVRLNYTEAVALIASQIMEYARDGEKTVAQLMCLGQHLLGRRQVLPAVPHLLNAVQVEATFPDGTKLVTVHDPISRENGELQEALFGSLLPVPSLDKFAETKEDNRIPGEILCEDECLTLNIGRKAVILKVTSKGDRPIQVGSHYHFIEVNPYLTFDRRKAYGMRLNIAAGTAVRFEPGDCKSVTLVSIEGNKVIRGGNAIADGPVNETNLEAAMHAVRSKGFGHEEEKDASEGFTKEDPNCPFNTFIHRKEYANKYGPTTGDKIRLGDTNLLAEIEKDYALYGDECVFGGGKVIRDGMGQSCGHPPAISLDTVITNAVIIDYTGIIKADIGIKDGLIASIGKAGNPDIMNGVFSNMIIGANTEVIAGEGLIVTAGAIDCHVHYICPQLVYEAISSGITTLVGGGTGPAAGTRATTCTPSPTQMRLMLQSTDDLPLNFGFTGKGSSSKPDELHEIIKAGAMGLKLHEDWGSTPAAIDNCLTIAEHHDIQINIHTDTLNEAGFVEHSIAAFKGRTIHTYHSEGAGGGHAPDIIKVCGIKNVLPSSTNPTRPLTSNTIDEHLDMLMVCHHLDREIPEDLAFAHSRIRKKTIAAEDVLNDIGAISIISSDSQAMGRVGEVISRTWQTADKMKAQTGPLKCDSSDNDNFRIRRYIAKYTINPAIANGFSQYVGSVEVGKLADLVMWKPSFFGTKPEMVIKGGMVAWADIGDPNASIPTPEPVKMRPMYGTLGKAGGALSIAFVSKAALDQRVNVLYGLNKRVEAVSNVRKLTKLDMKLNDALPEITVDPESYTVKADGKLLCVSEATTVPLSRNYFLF

IC50 [1] | inhibition of HRP [2, 8] | SMILES | effect on proliferation of lymphocytes [3] | IC50 [4] | effect on oral exposure of rosuvastatin [5] | inhibition of HRP ([2]; at a concentration of 1000 μM) | RBCs lysis (% Hb released relative to positive and negative controls) [6] | effect on expression of CYP2E1 [7]
635 µM | 53–70% | O=C(O)c1cc(O)c(O)c(O)c1 [gallic acid] | significantly elevated the proliferation of lymphocytes | 1.6 µM | augmented the oral exposure of rosuvastatin | – | – | –
– | – | NC(=O)NO [HU, Hydroxyurea, reference compound] | decreased | – | – | – | – | –
– | – | [N-]=[N+]=[N-].[Na+] [sodium azide, reference compound] | – | – | – | 97% | – | –
780 µM | 40–64% | C[C@@H]1O[C@@H](OC[C@H]2O[C@@H](Oc3c(-c4ccc(O)c(O)c4)oc4cc(O)cc(O)c4c3=O)[C@H](O)[C@@H](O)[C@@H]2O)[C@H](O)[C@H](O)[C@H]1O [rutin, Rutin] | no considerable influence | – | – | – | ≤ 5% | enhanced its expression
